V1aR counter – agonists of human V1a receptor, primary screen, counter-screen for OXTR agonist project, fluorescence, CHO-V1R cells; activation, % at 3 µM; Vasopressin V1a receptor (Homo sapiens), P37288; hit rate 0.25% among 320,000; Fluo-8 calcium fluorescence, agonist mode; 0% DMSO, 100% 3 nM vasopressin;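 active = activation above the mean activation of all tested compounds plus 3 SD, per screening run, cut at about 20% in these data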;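 also: signal is peak over basal fluorescence ratio across a 100 second FLIPR read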
Target sequence (P37288 whole entry, looked up): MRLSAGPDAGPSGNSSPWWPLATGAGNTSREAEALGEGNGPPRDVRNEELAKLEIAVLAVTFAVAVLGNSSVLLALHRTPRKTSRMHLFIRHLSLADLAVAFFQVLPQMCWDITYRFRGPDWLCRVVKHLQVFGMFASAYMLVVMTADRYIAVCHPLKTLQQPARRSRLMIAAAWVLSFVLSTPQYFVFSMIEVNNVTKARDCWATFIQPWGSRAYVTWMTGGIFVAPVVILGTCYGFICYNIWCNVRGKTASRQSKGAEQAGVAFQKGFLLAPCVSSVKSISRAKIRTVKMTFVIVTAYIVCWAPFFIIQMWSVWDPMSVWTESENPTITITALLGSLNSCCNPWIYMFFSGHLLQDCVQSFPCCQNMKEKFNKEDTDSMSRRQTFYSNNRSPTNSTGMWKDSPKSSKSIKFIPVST
OX1R antag-1 – OX1R (HCRTR1) antagonists, primary screen, fluorescence, CHO/OX1R cells, Fluo-8 calcium, orexin A; inhibition, % at 5 µM; hit rate 0.43% among 330,000; AID 434989, 2010; Fluo-8 calcium fluorescence;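 active = inhibition above its plate's threshold, mean inhibition of all tested compounds on the plate plus 3 SD, cut at about 37% in these data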
OX1R antag-2 – antagonists of human orexin 1 receptor (OX1R). Orexin/Hypocretin receptor type 1 (Homo sapiens), O43613. inhibition, % at 6.6 µM. hit rate 1.8% among 330,000. OX1R-expressing cells, FRET antagonist read-out; in the data active = inhibition mostly above about 38%, no sharp cut-off; inactive = mostly below about 40%
CHO parental Ca – ATP-evoked calcium signal inhibitors, parental CHO, primary screen, counter-screen for OX1R antagonist project, cell-based, fluorescence, Fluo-8 calcium dye; inhibition, % at 5.6 µM; hit rate 0.63% among 330,000; parental CHO-K1, ATP-induced calcium, Fluo-8 fluorescence; AID 463079, 2010;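 active = inhibition above that plate's mean sample inhibition plus 3 SD, cut at about 26% in these data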
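Assay system: parental CHO cells; Read-out basis: percent inhibition of ATP-evoked calcium rise, normalized to controls; Benchmarks: ATP and no-ATP DMSO wells; Compound dosing: single nominal dose of 5.6 µM per compound; Signal: Fluo-8 calcium dye fluorescence; Also added: ATP as calcium-mobilizing challenge; Repeats: singlicate.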
OXTR potentiate – human OXTR potentiators, primary screen, fluorescence, CHO-OTR cells, Fluo-8 calcium; Oxytocin receptor (Homo sapiens), P30559; Fluo-8 calcium fluorescence, potentiator mode; 0% = oxytocin EC15, 100% = EC100; activation, % at 3 µM; hit rate 0.061% among 320,000; AID 2445, 2010;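 active = activation above that plate's cutoff, the mean activation of tested compounds plus 3 SD, cut at about 6.6% in these data, passing the limit was not always enough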
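Replication – single well per compound, singlicate · Assay system – CHO cell line stably expressing human OTR · Timing – 6 min pre-incubation, 100 s read · Measure – normalized max/min fluorescence ratio, % activation · Doses – 3.0 µM, one dose · Detection – Fluo-8 calcium dye fluorescence · Probe or stimulus – oxytocin near EC15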
OXTR ag – human OXTR agonists, primary screen, fluorescence, CHO-OTR cells, Fluo-8 calcium; Fluo-8 calcium fluorescence; normalized: DMSO 0%, oxytocin 100%; Oxytocin receptor (Homo sapiens), P30559; hit rate 0.32% among 320,000; AID 2435, 2010; activation, % at 3 µM;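 active = activation above the mean of all tested compounds plus 3 SD, cutoff set per screening run, cut at about 20% in these data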;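 also: peak over basal fluorescence ratio from a 100 s FLIPR kinetic read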
Each line names hits and unclear results; the compound was inactive in the other large screens. Shown are actives, neighbours in structure and some others; about 2.7% of the full set was active somewhere.

CCOC(=O)CNC(=O)Cn1cnc2c(oc3ccccc32)c1=O	none
CCC(C)Sc1ccc(-c2nc3ccc(C)cn3c2NCc2ccccc2)cc1OC (centres undefined)	OX1R antag-1 56
O=C(CNc1ccc2ccccc2c1)N/N=C/c1ccc([N+](=O)[O-])o1	OX1R antag-2 46, CHO parental Ca 41
COc1ccc(NS(=O)(=O)c2ccc(-c3coc(C)n3)cc2)cc1OC	CHO parental Ca 50.3
CCCCSc1nc(O)cc(=O)n1CC	none
O=C(CN1CCN(S(=O)(=O)c2ccccc2)CC1)Nc1ccc([N+](=O)[O-])cc1	none
CCOC(=O)C1=C(C)NC(C)=C(C(=O)OCC)C1C(=O)OCC(=O)NCc1ccccc1OC	OX1R antag-2 44.9
CCOC(=O)N1CCN(C2=C(NS(=O)(=O)c3ccccc3)C(=O)c3ccccc3C2=O)CC1	OX1R antag-2 68
CCc1ccc(/C=C2/C(=O)N(c3ccccc3)C(=S)N2CC(=O)OC)s1	none
Cc1nc(NC(=O)CCN2C(=O)C3CC=CCC3C2=O)sc1C (centres undefined)	none
CCc1nnc(NC(=O)C2CCCN2C(=O)Nc2ccc(Cl)cc2)s1 (centres undefined)	none
Cc1nn(CCc2nn[nH]n2)c2nc(-c3ccc(C4CCCCC4)cc3)cc(C(F)(F)F)c12	CHO parental Ca 54.8
Cc1nn(-c2cccc([N+](=O)[O-])c2)c(N)c1-c1ccccc1	OX1R antag-2 41
Cc1c(C)n(CC(O)CN2CCCCCC2)c2ccccc12 (centres undefined)	none
Cc1cc(C(=O)CSc2nc3ccccc3[nH]2)c(C)n1C	none
COc1ccccc1NC(=O)c1ccc2c(c1)N(CC#N)C(=O)C(C)(C)O2	none
Nc1ccccc1C(=O)NCc1ccc(Cl)cc1	none
COc1ccc(CNCc2cc3c(cc2[N+](=O)[O-])OCO3)cc1	OX1R antag-2 43.8
COc1ccc(CNC(=O)C(C)OC(=O)c2cccc(N(C)C)c2)cc1 (centres undefined)	none
CC(C)OCCCNC(=O)c1cccc(NC(=O)c2ccccc2)c1	none
O=C(CSc1cn(CCNC(=O)c2ccccc2)c2ccccc12)NCc1ccco1	OX1R antag-2 41
O=C(O)COc1ccccc1/C=N/Nc1ccc(S(=O)(=O)N2CCOCC2)cc1[N+](=O)[O-]	OX1R antag-2 63
O=C(Nc1ccc(Cl)c(S(=O)(=O)N2CCCC2)c1)c1cc(=O)[nH]c2ccccc12	none
CCOCCCNC(=O)/C=C1\Sc2ccccc2N(Cc2ccccc2F)C1=O	OX1R antag-2 44.0
CCCCCCCCCCn1ccc(=N)cc1	OX1R antag-1 48, CHO parental Ca 34
N=c1c(C(=O)NCc2ccco2)cc2c(=O)n3ccccc3nc2n1C1CCCC1	OX1R antag-2 54
COc1ccc(NC(=O)c2c(C(F)(F)F)nn(C)c2SCc2ccccc2Cl)cc1	CHO parental Ca 46
COc1ccc(-c2ccc(NS(=O)(=O)c3cc([N+](=O)[O-])c(C)c([N+](=O)[O-])c3)cc2)nn1	none
C/C(=N\NC(=O)c1cc(C)nc2ccccc12)c1cccc(Cl)c1	none
Cc1ccc2oc(C(=O)NCc3ncc(C)[nH]3)c(C)c2c1	none
N#CCCn1cc(/C=N/O)c(-c2ccccc2)n1	none
Cc1nc2ccccc2c2oc(C(=O)Nc3ccc(C(C)C)cc3)cc12	OX1R antag-2 66
O=c1oc2c3c(nn2c2ccccc12)CCCC3	OX1R antag-2 67
Cc1nnc(N/N=C/c2cc([N+](=O)[O-])c(N3CCC(C)CC3)cc2N2CCC(C)CC2)n1N	OX1R antag-2 146
CCOC(OCC)c1cn(Cc2ccc(C(=O)c3ccccc3)cc2)nn1	CHO parental Ca 44.2
CC(C)CNC(=O)/C=C/C=C/CCCC/C=C/c1ccc2c(c1)OCO2	none
CC(=O)Nc1nc2cccc([N+](=O)[O-])c2s1	OX1R antag-2 73.9
O=C(Nc1ccc(OCc2ccccc2)cc1)c1cccs1	none
O=C1N=NC2=C1c1c3ccccc3c(O)n1CC2	OX1R antag-2 55.8
O=C(COC(=O)c1ccccc1[N+](=O)[O-])c1ccc(C2CCCCC2)cc1	CHO parental Ca 47.0
Cc1ccc(/C=N/Nc2nc(C)cc(C)n2)cc1	none
Cn1cccc1CC(=O)N/N=C\c1c2ccccc2cc2ccccc12	OX1R antag-2 38.9
CC(=Nc1ccc(O)cc1)c1sc2ccccc2c1O	none
CCOC(=O)C(Cc1ccccc1)NC(=O)CCCC(=O)c1ccccc1 (centres undefined)	CHO parental Ca 47
COC(=O)c1c(NC(=O)c2ccc([N+](=O)[O-])o2)sc2c1CCN(C(C)C)C2	OX1R antag-2 65.0
COc1ccccc1NC(=O)c1cc2cc(Br)ccc2cc1O	CHO parental Ca 45.3
CC(c1ccccc1)N1C(=O)c2ccc(C(=O)Nc3ccc(Br)cc3C(=O)O)cc2C1=O (centres undefined)	none
O=C(COc1ccc(-c2nnco2)cc1)NCc1ccccc1Cl	none
Cc1ccc2nc3c(cc(C(=O)NCC4CCCO4)c(=N)n3C3CCCC3)c(=O)n2c1 (centres undefined)	OX1R antag-2 58
O=C(NCc1ccco1)c1cccc2c1C(=O)c1ccc(N3CCC(Cc4ccccc4)CC3)cc1S2(=O)=O	none
NCCCNc1nc(N)c([N+](=O)[O-])c(NC2CCCCC2)n1	none
O=C(NC[C@@H]1CCCO1)c1cccc2c1C(=O)c1ccc(Cl)cc1S2(=O)=O	OX1R antag-2 45

Screening data (PubChem BioAssay)
